Calls of active or inactive are those of the source. The rule behind the calls is not given here. Where a SMILES comes first, the peptide text is derived from it.
Columns and labels:
[1] = system: Pseudomonas aeruginosa; assay: Antibacterial activity against Pseudomonas aeruginosa M7728 clinical isolate expressing blaIMP gene by microdilution test; assay type: functional
How it was run: (§1)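 MIC by standard broth microdilution following CLSI recommendations, in Mueller Hinton broth supplemented with Ca²⁺ (20-25 mg/L) and Mg²⁺ (10-12.5 mg/L); ATCC reference strains included in the panel.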

[2] = system: Klebsiella pneumoniae; assay: Antibacterial activity against Klebsiella pneumoniae M9140 clinical isolate expressing blaCIT gene by microdilution test; assay type: functional
How it was run: (§2)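 MIC by standard broth microdilution following CLSI recommendations, in Mueller Hinton broth supplemented with Ca²⁺ (20-25mg/L) and Mg²⁺ (10-12.5mg/L); peptides tested against a panel of multi-resistant clinical isolates plus ATCC reference strains.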

[3] = system: Enterococcus faecium; assay: Antibacterial activity against Enterococcus faecium M2304 clinical isolate expressing vanA gene by microdilution test; assay type: functional; how it was run: as §2
[4] = system: Enterococcus faecium; assay: Antibacterial activity against Enterococcus faecium M2481 clinical isolate expressing vanB gene by microdilution test; assay type: functional; how it was run: as §2
[5] = system: Klebsiella pneumoniae; assay: Antibacterial activity against Klebsiella pneumoniae M13540 clinical isolate expressing blaKPC-2 gene by microdilution test; assay type: functional; how it was run: as §2
[6] = system: Pseudomonas aeruginosa; assay: Antibacterial activity against Pseudomonas aeruginosa M7525 clinical isolate expressing blaSPM gene by microdilution test; assay type: functional; how it was run: as §1
[7] = system: Klebsiella pneumoniae; assay: Antibacterial activity against Klebsiella pneumoniae M9170 clinical isolate expressing blaOXA-GIII gene by microdilution test; assay type: functional; how it was run: as §2
[8] = system: Enterococcus faecium; assay: Antibacterial activity against Enterococcus faecium M2619 clinical isolate expressing vanB gene by microdilution test; assay type: functional; how it was run: as §2
[9] = system: Pseudomonas aeruginosa; assay: Antibacterial activity against Pseudomonas aeruginosa ATCC 27853 by microdilution test; assay type: functional; how it was run: as §2
[10] = system: Enterococcus faecalis; assay: Antibacterial activity against Enterococcus faecalis M4449 clinical isolate expressing vanA gene by microdilution test; assay type: functional; how it was run: as §2
[11] = system: Enterococcus gallinarum; assay: Antibacterial activity against Enterococcus gallinarum M2685 clinical isolate expressing vanC1 and vanA gene by microdilution test; assay type: functional; how it was run: as §2
[12] = system: Enterococcus faecalis; assay: Antibacterial activity against Enterococcus faecalis M4899 clinical isolate expressing vanB gene by microdilution test; assay type: functional; how it was run: as §2
[13] = system: Pseudomonas aeruginosa; assay: Antibacterial activity against Pseudomonas aeruginosa M5470 by microdilution test; assay type: functional; how it was run: as §1
[14] = system: Acinetobacter sp.; assay: Antibacterial activity against Acinetobacter sp. M9665 clinical isolate expressing blaOXA-51 gene by microdilution test; assay type: functional; how it was run: as §2
[15] = system: Pseudomonas aeruginosa; assay: Antibacterial activity against Pseudomonas aeruginosa M7712 clinical isolate expressing blaSPM gene by microdilution test; assay type: functional; how it was run: as §1
[16] = system: Enterococcus faecalis; assay: Antibacterial activity against Enterococcus faecalis M6383 clinical isolate expressing vanA gene by microdilution test; assay type: functional; how it was run: as §2
[17] = system: Escherichia coli; assay: Antibacterial activity against Escherichia coli ATCC 25922 by microdilution test; assay type: functional; how it was run: as §2
[18] = system: Enterococcus faecium; assay: Antibacterial activity against Enterococcus faecium M6261 by microdilution test; assay type: functional; how it was run: as §2
[19] = system: Enterococcus faecalis; assay: Antibacterial activity against Enterococcus faecalis M4992 clinical isolate expressing vanA gene by microdilution test; assay type: functional; how it was run: as §2
[20] = system: Pseudomonas aeruginosa; assay: Antibacterial activity against Pseudomonas aeruginosa M5200 clinical isolate expressing blaVIM and blaGES-1 gene by microdilution test; assay type: functional; how it was run: as §1
[21] = system: Acinetobacter sp.; assay: Antibacterial activity against Acinetobacter sp. M5282 clinical isolate expressing blaOXA-51 gene by microdilution test; assay type: functional; how it was run: as §2
[22] = system: Acinetobacter sp.; assay: Antibacterial activity against Acinetobacter sp. M7978 clinical isolate expressing blaIMP-1 gene by microdilution test; assay type: functional; how it was run: as §2
[23] = system: Pseudomonas aeruginosa; assay: Antibacterial activity against Pseudomonas aeruginosa M7723 clinical isolate expressing blaKPC-2 gene by microdilution test; assay type: functional; how it was run: as §1
[24] = system: Klebsiella pneumoniae; assay: Antibacterial activity against Klebsiella pneumoniae PFAV3 by microdilution test; assay type: functional; how it was run: as §2
[25] = system: Acinetobacter sp.; assay: Antibacterial activity against Acinetobacter sp. M5277 clinical isolate expressing blaPER gene by microdilution test; assay type: functional; how it was run: as §2
[26] = system: Enterococcus faecalis; assay: Antibacterial activity against Enterococcus faecalis ATCC 51299 clinical isolate expressing vanB gene by microdilution test; assay type: functional; how it was run: as §2
[27] = system: Pseudomonas aeruginosa; assay: Antibacterial activity against Pseudomonas aeruginosa M13513 clinical isolate expressing blaKPC-2 gene by microdilution test; assay type: functional; how it was run: as §2
[28] = system: Pseudomonas aeruginosa; assay: Antibacterial activity against Pseudomonas aeruginosa M7907 clinical isolate expressing blaPER gene by microdilution test; assay type: functional; how it was run: as §1
[29] = system: Pseudomonas aeruginosa; assay: Antibacterial activity against Pseudomonas aeruginosa PCOS12 by microdilution test; assay type: functional; how it was run: as §1
[30] = Toxicity in human RBC assessed as hemolytic activity relative to control; assay type: cell-based, Erythrocyte; conditions: red blood cells (RBC), read-out: Activity
How it was run: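 Heparinized human whole blood diluted 3x in PBS and centrifuged 10 min at 1500 rpm, repeated three times. Cells resuspended to 10% (v/v), then diluted to about 0.5% (v/v). Peptides added at various concentrations for 30 min at 37 °C. Supernatant absorbance read at 550 nm. Lysis calculated against buffer (0%) and water (100%). Readings taken in triplicate and averaged.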

[31] = system: Acinetobacter sp.; assay: Antibacterial activity against Acinetobacter sp. M7489 clinical isolate expressing blaOXA-51 and blaTEM gene by microdilution test; assay type: functional; how it was run: as §2
[32] = system: Enterococcus faecalis; assay: Antibacterial activity against Enterococcus faecalis M6983 clinical isolate expressing vanA gene by microdilution test; assay type: functional; how it was run: as §2
[33] = system: Enterococcus faecium; assay: Antibacterial activity against Enterococcus faecium M2664 clinical isolate expressing vanA gene by microdilution test; assay type: functional; how it was run: as §2
[34] = system: Acinetobacter sp.; assay: Antibacterial activity against Acinetobacter sp. M5179 clinical isolate expressing blaOXA-51 gene by microdilution test; assay type: functional; how it was run: as §2
[35] = system: Acinetobacter sp.; assay: Antibacterial activity against Acinetobacter sp. PFAV1 clinical isolate expressing blaOXA-51, blaOXA-58 and blaPER gene by microdilution test; assay type: functional; how it was run: as §2
[36] = system: Acinetobacter sp.; assay: Antibacterial activity against Acinetobacter sp. M9013 clinical isolate expressing blaOXA-51 and blaIMP gene by microdilution test; assay type: functional; how it was run: as §2
[37] = system: Pseudomonas aeruginosa; assay: Antibacterial activity against Pseudomonas aeruginosa M11005 clinical isolate expressing blaKPC-2 gene by microdilution test; assay type: functional; how it was run: as §2
[38] = system: Enterococcus faecalis; assay: Antibacterial activity against Enterococcus faecalis M6534 clinical isolate expressing vanB gene by microdilution test; assay type: functional; how it was run: as §2
[39] = system: Enterococcus faecium; assay: Antibacterial activity against Enterococcus faecium PZAP95 by microdilution test; assay type: functional; how it was run: as §2
[40] = system: Pseudomonas aeruginosa; assay: Antibacterial activity against Pseudomonas aeruginosa M5109 clinical isolate expressing blaVIM and blaGES-1 gene by microdilution test; assay type: functional; how it was run: as §1
[41] = system: Klebsiella pneumoniae; assay: Antibacterial activity against Klebsiella pneumoniae M9491 clinical isolate expressing blaMOX gene by microdilution test; assay type: functional; how it was run: as §2
[42] = system: Enterococcus gallinarum; assay: Antibacterial activity against Enterococcus gallinarum M2723 clinical isolate expressing vanC1 and vanA gene by microdilution test; assay type: functional; how it was run: as §2
[43] = system: Enterococcus faecalis; assay: Antibacterial activity against Enterococcus faecalis ATCC 29212 by microdilution test; assay type: functional; how it was run: as §2
[44] = system: Acinetobacter sp.; assay: Antibacterial activity against Acinetobacter sp. M13523 clinical isolate expressing blaOXA-51 gene by microdilution test; assay type: functional; how it was run: as §2
[45] = system: Acinetobacter sp.; assay: Antibacterial activity against Acinetobacter sp. M5949 clinical isolate expressing blaOXA-23 and blaOXA-GVI gene by microdilution test; assay type: functional; how it was run: as §2
[46] = system: Staphylococcus cohnii; assay: Antibacterial activity against Staphylococcus cohnii M6767 clinical isolate expressing mecA gene by microdilution test; assay type: functional; how it was run: as §1
[47] = system: Staphylococcus aureus; assay: Antibacterial activity against Staphylococcus aureus ATCC 29213 by microdilution test; assay type: functional; how it was run: as §1
[48] = system: Staphylococcus warneri; assay: Antibacterial activity against Staphylococcus warneri M6823 clinical isolate expressing mecA gene by microdilution test; assay type: functional; how it was run: as §1
[49] = system: Staphylococcus aureus; assay: Antibacterial activity against Staphylococcus aureus M6794 clinical isolate expressing mecA gene by microdilution test; assay type: functional; how it was run: as §1

## H-FGKEKKAWWRRRKWLK-NH2
[1]
  MIC90: inactive
[2]
  MIC90: inactive
[3]
  MIC90: inactive
[4]
  MIC90: inactive
[5]
  MIC90: inactive
[6]
  MIC90: inactive
[7]
  MIC90: inactive
[8]
  MIC90: inactive
[9]
  MIC90: inactive
[10]
  MIC90: inactive
[11]
  MIC90: inactive
[12]
  MIC90: inactive
[13]
  MIC90: inactive
[14]
  MIC90: inactive
[15]
  MIC90: inactive
[16]
  MIC90: inactive
[17]
  MIC90: inactive
[18]
  MIC90: inactive
[19]
  MIC90: inactive
[20]
  MIC90: inactive
[21]
  MIC90: inactive
[22]
  MIC90: inactive
[23]
  MIC90: inactive
[24]
  MIC90: inactive
[25]
  MIC90: inactive
[26]
  MIC90: inactive
[27]
  MIC90: inactive
[28]
  MIC90: inactive
[29]
  MIC90: inactive
[30]
  hemolysis: 1.5%
[31]
  MIC90: inactive
[32]
  MIC90: inactive
[33]
  MIC90: inactive
[34]
  MIC90: inactive
[35]
  MIC90: inactive
[36]
  MIC90: inactive
[37]
  MIC90: inactive
[38]
  MIC90: inactive
[39]
  MIC90: inactive
[40]
  MIC90: inactive
[41]
  MIC90: inactive
[42]
  MIC90: inactive
[43]
  MIC90: inactive
[44]
  MIC90: inactive
[45]
  MIC90: inactive

## CC[C@H](C)[C@H](NC(=O)[C@H](CCCCN)NC(=O)[C@H](CCCNC(=N)N)NC(=O)[C@H](CC(N)=O)NC(=O)CNC(=O)[C@H](CCCNC(=N)N)NC(=O)[C@H](Cc1ccccc1)NC(=O)[C@@H](NC(=O)[C@H](CS)NC(=O)[C@H](Cc1cnc[nH]1)NC(=O)[C@H](CC(C)C)NC(=O)[C@@H]1CCCN1C(=O)[C@H](CCC(N)=O)NC(=O)[C@@H]1CCCN1C(=O)[C@@H](NC(=O)[C@H](CC(N)=O)NC(=O)[C@@H]1CCCN1C(=O)[C@H](CC(C)C)NC(=O)CNC(=O)[C@@H](NC(=O)CNC(=O)[C@H](CO)NC(=O)[C@H](CC(C)C)NC(=O)[C@H](CC(C)C)NC(=O)[C@H](CC(=O)O)NC(=O)[C@H](CS)NC(=O)[C@@H](NC(=O)[C@@H](N)[C@@H](C)O)[C@@H](C)O)C(C)C)C(C)C)C(C)C)C(=O)N[C@@H](CCCCN)C(=O)N[C@@H](Cc1c[nH]c2ccccc12)C(N)=O (H-TTCDLLSGVGLPNVPQPLHCVFRGNRKIKW-NH2)
[5]
  MIC90: inactive
[46]
  MIC90: inactive
[9]
  MIC90: inactive
[17]
  MIC90: inactive
[47]
  MIC90: inactive
[27]
  MIC90: inactive
[30]
  hemolysis: 1.72%
[48]
  MIC90: inactive
[49]
  MIC90: inactive

— ChEMBL document CHEMBL3097989, “Antimicrobial activity of de novo designed cationic peptides against multi-resistant clinical isolates” (Eur J Med Chem, 2014)
